Numbering of substitutions follows the chain as printed. Where no end group is shown, it is not given here. The star is where a group is joined. Cbz = O=C(OCc1ccccc1)*
Experiments:
TG2 S3-2 Mut (E329A) = molecular target: T1, TG2 S3-2 Mut (E329A) (Homo sapiens, UniProt P21980, E329A); test: steady-state kinetic analysis with S3-2 mutant; assay type: biochemical; conditions: S3-2 (E329A) mutant, result in words
T1 sequence (P21980 1-687 E329A): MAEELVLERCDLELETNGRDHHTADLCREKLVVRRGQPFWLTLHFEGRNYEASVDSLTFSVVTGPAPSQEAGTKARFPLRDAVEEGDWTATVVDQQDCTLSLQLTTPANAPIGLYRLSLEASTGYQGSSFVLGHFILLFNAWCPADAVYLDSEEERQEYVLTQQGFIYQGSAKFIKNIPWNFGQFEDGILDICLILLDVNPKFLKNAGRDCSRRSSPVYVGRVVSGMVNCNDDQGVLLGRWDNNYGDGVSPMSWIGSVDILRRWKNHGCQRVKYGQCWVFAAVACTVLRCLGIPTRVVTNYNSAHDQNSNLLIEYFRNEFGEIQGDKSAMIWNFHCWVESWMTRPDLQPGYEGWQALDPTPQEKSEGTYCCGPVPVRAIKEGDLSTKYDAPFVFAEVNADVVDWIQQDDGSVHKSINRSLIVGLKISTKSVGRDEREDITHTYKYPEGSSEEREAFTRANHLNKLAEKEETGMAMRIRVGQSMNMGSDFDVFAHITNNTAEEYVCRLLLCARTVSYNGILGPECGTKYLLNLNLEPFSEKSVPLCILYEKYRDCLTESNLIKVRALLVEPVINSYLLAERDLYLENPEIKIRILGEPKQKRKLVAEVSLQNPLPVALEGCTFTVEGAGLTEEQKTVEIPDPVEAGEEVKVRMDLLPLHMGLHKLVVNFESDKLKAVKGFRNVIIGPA
Outline: (§1)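 N-terminally His-tagged human TG2, wild type or site-directed mutant, was expressed in E. coli BAP1 and purified by Ni-NTA, anion exchange and size exclusion. Steady-state deamidation was assayed at 1 μM enzyme with varying Gln-peptide substrate concentrations. Released NH4+ was coupled to glutamate dehydrogenase with 10 mM α-ketoglutarate and 500 μM NADH in 200 mM MOPS. Ca2+ was 5 mM unless otherwise varied.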

human TG2 = molecular target: T2, human TG2 (Homo sapiens, UniProt P21980); test: kinetic analysis of irreversible inhibitors using 1 as the TG2 substrate; assay type: biochemical; conditions: KM of substrate 1 used in the inhibitor analysis (Fig. 1D legend)
T2 sequence (P21980 1-687): T1 sequence (P21980 1-687 E329A) with A329E
Outline: as §1

Substance | catalytic activity of S3-2 mutant against the substrate (TG2 S3-2 Mut (E329A)) | Km (human TG2) [µM]
AcPQLPF [Compound 1] | barely detectable | 175
Cbz-Gln-Gly [ZQG, reference compound] | negligible | 

From article PMC11252922 (Proceedings of the National Academy of Sciences of the …, 2024)
